Measured values reported in the array DNA melting data of Ke et al. (doi:10.1101/2024.01.08.574731).

Experiments:
[1] = folding enthalpy; higher = less favourable; fluorescence melt of hairpins on a sequencing array, two-state fit; details: sodium 0.088 M
In short: (§1)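 In 50 mM Na-HEPES pH 8.0 containing 25 mM NaCl, hairpins from the library on a sequenced MiSeq flow cell were imaged for Cy3 fluorescence at 2.5 °C steps up to 60 °C, with Cy3 and quencher oligos annealed. After normalisation to pre-quench Cy3 and to control constructs, two-state fits with bootstrapping gave melting temperature and folding enthalpy. Four replicates were combined by inverse-variance weighting, and fitted temperatures were shifted up by 9.35 °C to match UV melts.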

[2] = melting temperature; fluorescence melt of hairpins on a sequencing array, two-state fit, raised by 9.35 °C to match UV melts; details: sodium 0.088 M
In short: as §1

Sequence | folding enthalpy [1] [kcal/mol] | Tm [2] [°C]
GCCGAGGGAAACCCCGAC (.((.((....)).)).) | -13.8 | 31
GCCGAGGGAAACCCCGGC ((((.((....)).)))) | -40.2 | 59.9
GCCGATGGAAACATTGGC (((.(((....))).))) | -55.2 | 54.6
GCCGCAACGAAAGTTGGC (((..(((....)))))) | -11.2 | 48
GCCGCAGGAAACCGCAGC ((.((.(....).)).)) | -9.87 | 31.2
GCCGCAGGAAACCGCGAC (.(((.(....).))).) | -15.6 | 35.9
GCCGCAGGAAACTGTGGC (((.(((....))).))) | -39.4 | 60.3
GCCGCCCGAAAGGGGGC (((.(((....)))))) | -18 | 68.7
GCCGCCGAAAGGCAAGGC ((((((....)))..))) | -24.6 | 65.5
GCCGCCGAAAGGCATGGC ((((((....)))..))) | -19.9 | 63
GCCGCCGAAAGGCCCGGC ((((((....)))..))) | -17.4 | 48
GCCGCCGAAAGGCGTGGC ((((((....)))..))) | -12.6 | 60.1
GCCGCCGCGAAAGCGGGC (((..(((....)))))) | -5.71 | 64
GCCGCGCGAAAGCACAGC ((.(.((....)).).)) | -13.6 | 46.9
GCCGCGCGAAAGCACTGC ((.(.((....)).).)) | -18.7 | 38.2
GCCGCGCGAAAGCAGGGC (((..((....))..))) | -23.1 | 61.5
GCCGCGCGAAAGCGGAGC ((..(((....)))..)) | -12.8 | 52.5
GCCGCGCGAAAGCGGTGC ((..(((....)))..)) | -16.2 | 58
GCCGCGCGAAAGCTCCGC ((.(.((....)).).)) | -7.61 | 33.2
GCCGCTCGAAAGAGGGC (((.(((....)))))) | -22.9 | 55.2
GCCGCTGCGAAAGCAGGC (((..(((....)))))) | -9.88 | 65.1
GCCGCTGGAAACAACGGC ((((.((....)).)))) | -37.1 | 54.3
GCCGGAGGAAACTCTGGC (((.(((....))).))) | -34.6 | 54.8

Sequence | folding enthalpy [1] [kcal/mol] | Tm [2] [°C]
GCCGGCGAAAGCCTAGGC ((((((....)))..))) | -24.5 | 60.1
GCCGGCGAAAGCCTGGGC ((((((....)))..))) | -24.5 | 60
GCCGGGCCGAAAGGCGGC (((..(((....)))))) | -17.6 | 59.4
GCCGGGCGAAAGCCTCGC ((..(((....)))..)) | -11.1 | 48.3
GCCGGGCGAAAGCGGGGC (((..((....))..))) | -22.9 | 63.3
GCCGGGCGAAAGCTCCGC ((.(.((....)).).)) | -13.1 | 45.2
GCCGGGCGAAAGCTCTGC ((.(.((....)).).)) | -18.5 | 41.4
GCCGGGCGAAAGCTTGGC (((..((....))..))) | -24.4 | 65.3
GCCGGGGGAAACCCCAGC ((.((((....)))).)) | -21.2 | 50.3
GCCGGGGGAAACTCCGGC (((((.(....).))))) | -39.3 | 68.5
GCCGGTACGAAAGTAGGC (((..(((....)))))) | -24.7 | 48.7
GCCGGTCGAAAGACAGGC (((.(((....))).))) | -41.7 | 69
GCCGGTGGAAACACCGAC (.(((((....))))).) | -12.4 | 55.3
GCCGTCCGAAAGGAGGC (((.(((....)))))) | -27.4 | 58.4
GCCGTCGAAAGACCGGC ((((((....))).))) | -36.8 | 60.5
GCCGTCGAAAGACCGGGC ((((((....)))..))) | -22.1 | 50.3
GCCGTCGAAAGACTGGGC ((((((....)))..))) | -26.4 | 53.7
GCCGTCGGAAACGATGGC (((.(((....))).))) | -41.1 | 65.5
GCCGTCTCGAAAGAGGGC (((..(((....)))))) | -24.9 | 50.6
GCCGTGCCGAAAGGCGGC (((..(((....)))))) | -13.9 | 66.8
GCCGTGCGAAAGCATCGC ((..(((....)))..)) | -11.1 | 50.2
GCCGTGCGAAAGCCAGGC (((..((....))..))) | -23.9 | 62.8
